According to ChEMBL document CHEMBL4813996, “Design and development of 1,3,5-triazine derivatives as protective agent against spinal cord injury in rat via inhibition of NF-ĸB” (Bioorg Med Chem Lett, 2021):
Activity calls are given as the source filed them. The rule behind the calls is not given here.

Legend:
[1] = Inhibition of NFkappaB transcriptional activity in LPS-stimulated mouse RAW264.7 cells
Outline: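 IC50 for inhibition of NF-κB transcription, reported as mean ± SD from at least three independent assays.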

[2] = test system: Rattus norvegicus; test: Neuroprotective activity in Sprague-Dawley rat SCI model assessed as reduction in MDA level at 10 to 30 mg/kg, ip administered once daily for 14 days; assay type: functional, organism-based; conditions: dose 10-30 mg/kg, time 14.0 day
Outline: (§1)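 Spinal cord of weight-drop contusion SCI rats dosed at 10, 20 or 30 mg/kg i.p. in 2% CMC daily for 14 days. Oxidative stress indices MDA, GSH and SOD measured in spinal cord. Mean ± SEM, three independent experiments, one-way ANOVA with Tukey test against sham and SCI groups.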

[3] = test system: Rattus norvegicus; test: Neuroprotective activity in ip dosed Sprague-Dawley rat SCI model assessed as increase in nissl bodies administered once daily for 14 days by Nissl staining based assay; assay type: functional, organism-based; conditions: dose 10-30 mg/kg, time 14.0 day
Outline: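 Contusion SCI by weight drop. Treatment at 10, 20 or 30 mg/kg i.p. in 2% CMC once daily for 14 days. Neuronal damage assessed by Nissl staining of the spinal cord, with Nissl bodies quantified. Mean ± SEM from three independent experiments.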

[4] = test system: Rattus norvegicus; test: Neuroprotective activity in Sprague-Dawley rat SCI model assessed as reduction in IL-1beta level at 10 to 30 mg/kg, ip administered once daily for 14 days by ELISA; assay type: functional, organism-based; conditions: dose 10-30 mg/kg, time 14.0 day
Outline: (§2)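 After weight-drop contusion SCI, rats received 10, 20 or 30 mg/kg i.p. as a 2% CMC suspension once daily for 14 days. TNF-α, IL-1β and IL-6 levels determined by ELISA. Mean ± SEM from three independent experiments, one-way ANOVA followed by Tukey post hoc test.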

[5] = test system: Rattus norvegicus; test: Neuroprotective activity in contusion injury induced Sprague-Dawley rat SCI model assessed as reduction in edema in spinal cord at 10 to 30 mg/kg, ip administered once daily for 14 days by H and E staining based assay; assay type: functional, organism-based; conditions: dose 10-30 mg/kg, time 14.0 day
Outline: (§3)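 Rats with SCI from weight-drop contusion received 10, 20 or 30 mg/kg i.p., suspended in 2% CMC, daily for 14 days. Spinal cord tissue sections stained with H&E for histopathology and edema. Three independent experiments, mean ± SEM, one-way ANOVA with Tukey post hoc test.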

[6] = test system: Rattus norvegicus; test: Neuroprotective activity in contusion injury induced Sprague-Dawley rat SCI model assessed as restoration of tissue histopathology in spinal cord at 10 to 30 mg/kg, ip administered once daily for 14 days by H and E staining based assay; assay type: functional, organism-based; conditions: dose 10-30 mg/kg, time 14.0 day; outline: as §3
[7] = test system: Rattus norvegicus; test: Neuroprotective activity in Sprague-Dawley rat SCI model assessed as reduction in IkappaBalpha expression in spinal cord at 10 to 30 mg/kg, ip administered once daily for 14 days by Western blot analysis; assay type: functional, organism-based; conditions: dose 10-30 mg/kg, time 14.0 day
Outline: (§4)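 Weight-drop contusion SCI rats treated with 10, 20 or 30 mg/kg i.p. in 2% CMC daily for 14 days. Spinal cord tissue analysed by western blot for NF-κB, p-IκBα and TLR4, with band quantification. Mean ± SEM of three independent experiments.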

[8] = test system: Rattus norvegicus; test: Neuroprotective activity in Sprague-Dawley rat SCI model assessed as reduction in IL-6 level at 10 to 30 mg/kg, ip administered once daily for 14 days by ELISA; assay type: functional, organism-based; conditions: dose 10-30 mg/kg, time 14.0 day; outline: as §2
[9] = test system: Rattus norvegicus; test: Neuroprotective activity in ip dosed contusion injury induced Sprague-Dawley rat SCI model assessed as restoration of motor functions administered once daily for 14 days; assay type: functional, organism-based; conditions: dose 10-30 mg/kg, time 14.0 day
Outline: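 Spinal cord contusion made by weight drop, a rod dropped onto the cord. Dosing at 10, 20 and 30 mg/kg i.p., suspended in 2% CMC, once daily for 14 days. Motor function scored on the BBB scale on days 1, 4, 7, 10 and 14. Mean ± SEM from three independent experiments, one-way ANOVA with Tukey post hoc test, compared with sham and SCI groups.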

[10] = test system: Rattus norvegicus; test: Neuroprotective activity in contusion injury induced Sprague-Dawley rat SCI model assessed as inhibition of morphological changes in spinal cord at 10 to 30 mg/kg, ip administered once daily for 14 days by H and E staining based assay; assay type: functional, organism-based; conditions: dose 10-30 mg/kg, time 14.0 day; outline: as §3
[11] = test system: Rattus norvegicus; test: Neuroprotective activity in Sprague-Dawley rat SCI model assessed as reduction in TNFalpha level at 10 to 30 mg/kg, ip administered once daily for 14 days by ELISA; assay type: functional, organism-based; conditions: dose 10-30 mg/kg, time 14.0 day; outline: as §2
[12] = test system: Rattus norvegicus; test: Neuroprotective activity in Sprague-Dawley rat SCI model assessed as increase in SOD level at 10 to 30 mg/kg, ip administered once daily for 14 days; assay type: functional, organism-based; conditions: dose 10-30 mg/kg, time 14.0 day; outline: as §1
[13] = test system: Rattus norvegicus; test: Neuroprotective activity in Sprague-Dawley rat SCI model assessed as reduction in TLR4 expression in spinal cord at 10 to 30 mg/kg, ip administered once daily for 14 days by Western blot analysis; assay type: functional, organism-based; conditions: dose 10-30 mg/kg, time 14.0 day; outline: as §4
[14] = test system: Rattus norvegicus; test: Neuroprotective activity in Sprague-Dawley rat SCI model assessed as increase in GSH level at 10 to 30 mg/kg, ip administered once daily for 14 days; assay type: functional, organism-based; conditions: dose 10-30 mg/kg, time 14.0 day; outline: as §1
[15] = test system: Rattus norvegicus; test: Neuroprotective activity in Sprague-Dawley rat SCI model assessed as reduction in NFkappaB expression in spinal cord at 10 to 30 mg/kg, ip administered once daily for 14 days by Western blot analysis; assay type: functional, organism-based; conditions: dose 10-30 mg/kg, time 14.0 day; outline: as §4
[16] = test system: Rattus norvegicus; test: Neuroprotective activity in contusion injury induced Sprague-Dawley rat SCI model assessed as improvement in ratio of wet to dry spinal cord weight at 10 to 30 mg/kg, ip administered once daily for 14 days; assay type: functional, organism-based; conditions: dose 10-30 mg/kg, time 14.0 day
Outline: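 Weight-drop contusion SCI, with a rod dropped on the cord. Rats given 10, 20 or 30 mg/kg i.p. in 2% CMC once a day for 14 days. Ratio of wet to dry spinal cord weight measured 24 h post-SCI. Mean ± SEM of three independent experiments, one-way ANOVA with Tukey test.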

Work on `Cc1nc(NC(=O)c2ccc(CN3CCN(c4ccc(O)cc4)CC3)cc2)nc(Nc2nccc(-c3nccs3)n2)n1` yielded an IC50 [1] of 54.2 µM.
Compound `COc1ccc(N2CCN(Cc3ccc(C(=O)Nc4nc(C)nc(Nc5nccc(-c6nccs6)n5)n4)cc3)CC2)cc1` has an IC50 [1] of 87.3 µM.
Compound `Cc1ccc(N2CCN(Cc3ccc(C(=O)Nc4nc(C)nc(Nc5nccc(-c6nccs6)n5)n4)cc3)CC2)cc1` has an IC50 [1] of 9.9 µM.
`Cc1ccc(NC(=O)c2ccc(CN3CCN(C)CC3)cc2)cc1Nc1nccc(-c2cccnc2)n1` [IMATINIB] showed an IC50 [1] of 1.34 µM.
`C[C@@H]1C[C@H]2[C@@H]3CCC4=CC(=O)C=C[C@]4(C)[C@@]3(F)[C@@H](O)C[C@]2(C)[C@@]1(O)C(=O)CO` [DEXAMETHASONE] showed an IC50 [1] of 0.92 µM.
For `Cc1nc(NC(=O)c2ccc(CN3CCN(c4ccc(Br)cc4)CC3)cc2)nc(Nc2nccc(-c3nccs3)n2)n1`, the IC50 [1] was 3.21 µM.
`Cc1nc(NC(=O)c2ccc(CN3CCN(c4ccc([N+](=O)[O-])cc4)CC3)cc2)nc(Nc2nccc(-c3nccs3)n2)n1` gave an IC50 [1] of 6.12 µM.
In the case of `Cc1nc(NC(=O)c2ccc(CN3CCN(c4ccc(Cl)cc4)CC3)cc2)nc(Nc2nccc(-c3nccs3)n2)n1`, the Activity [2] is reported as “Active”, the Activity [3] is reported as “Dose-Dependent Effect” and the Activity [4] is reported as “Active”. The Activity [5] was “Active”, the Activity [6] was “Active” and the Activity [7] was “Active”. The Activity [8] was “Active”, the Activity [9] was “Dose-Dependent Effect” and the IC50 [1] was 1.04 µM. The Activity [10] was “Active”, the Activity [11] was “Active” and the Activity [12] was “Active”. For the same compound, the Activity [13] was “Active”, the Activity [14] was “Active” and the Activity [15] was “Active”. The Activity [16] was “Active”.
Work on `Cc1nc(NC(=O)c2ccc(CN3CCN(c4ccccc4)CC3)cc2)nc(Nc2nccc(-c3nccs3)n2)n1` yielded an IC50 [1] of 136 µM.
